# Laboratory results as given in article PMC12279052 (RSC Advances, 2025).
# Key:
# [1] = Thermal stability by TG/DTG; assay type: physicochemical; conditions: first decomposition process, 10 K min^−1, argon
# Summary of the method: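 Simultaneous thermal analysis ran from 30–500 °C at 10 K min−1 on 3–5 mg sample in an Al2O3 crucible, with α-Al2O3 as reference. Argon served as protective gas at 20 mL min−1 and as purge gas at 60 mL min−1.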
# [2] = Octanol–water partition coefficient, shake-flask method; assay type: physicochemical
# Summary of the method: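 Shake-flask partitioning was run at 25 and 37 °C in water, SGF (pH 1.2), SIF (pH 6.8) or SBF (pH 7.4). Fluids were prepared per USP without enzyme and pre-saturated with n-octanol (24 h shaking, 24 h separation). Test compound in buffer-saturated octanol (5 mL) was shaken 24 h with 5 mL octanol-saturated buffer, then centrifuged 10 min. The octanol phase was read by UV at 200 nm, and log Ko/w = log Co/(C−Co).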
# [3] = Conductivity in low concentration region; assay type: physicochemical; conditions: in water
# Summary of the method: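 Conductivity of aqueous test compound solutions was measured at each temperature in double-distilled deionized water (0.8 − 1.0 × 10−4 S m−1 at 298.15 K). The digital meter and electrode were calibrated with standard KCl, and the thermostat held ±0.02 K; relative standard uncertainty was ±3%.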
# [4] = Aggregation in water by electrical conductivity; assay type: physicochemical; conditions: for cmc: conductivity, water; for ionization degree α: micelle (cmc); for ΔG^0m / ΔH^0m / ΔS^0m / −TΔS^0m: micellization (cmc)
# Summary of the method: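 Conductivity of aqueous test compound solutions was measured with a digital conductivity meter and electrode, calibrated against standard KCl, with a thermostat holding ±0.02 K and ±3% relative uncertainty. cmc and cac were taken from the break points, found by fitting the Aguiar equation. α came from the ratio of post- to pre-transition slopes (A2/A1), and micellization thermodynamic functions from the mass action model.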
# [5] = Steady-state fluorescence with pyrene probe; assay type: physicochemical; conditions: 298.15 K
# Summary of the method: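 Pyrene (1 μM) served as probe at 298.15 K. Excitation was 335 nm, emission 355–650 nm, slits 2.5 nm, 700 V, 240 nm min−1, in a 1 cm quartz cuvette. cmc came from a Boltzmann fit of I1/I3 (373/384 nm). For Nagg, test compound at 2.5 cmc was quenched with cetylpyridinium chloride at 0.2–1.0 × 10−4 mol dm−3, and Nagg was derived from linear ln(I0/I) versus [Q].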
# [6] = Density measurement, apparent molar volume at infinite dilution in water; assay type: physicochemical; conditions: aqueous solution
# Summary of the method: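 Solution density was measured with a vibrating-tube densitometer calibrated with dry air and double-distilled water, with Peltier temperature control at ±0.01 K and density uncertainty 2.0 × 10−4 g cm−3. Apparent molar volumes were computed versus molality. Infinite-dilution values came from the Redlich–Mayer equation with empirical parameters Sv and Bv.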
# [7] = test system: Escherichia coli ATCC25922; assay: Antibacterial activity, broth dilution MIC; assay type: cell-based; conditions: E. coli, n = 3
# [8] = test system: Staphylococcus aureus ATCC29213; assay: Antibacterial activity, broth dilution MIC; assay type: cell-based; conditions: S. aureus, n = 3
# [9] = test system: Candida albicans ATCC10231; assay: Antimicrobial activity, broth dilution MIC; assay type: cell-based; conditions: C. albicans, n = 3
# [10] = test system: Cutibacterium acnes ATCC6919; assay: Antibacterial activity, broth dilution MIC; assay type: cell-based; conditions: C. acnes, n = 3
# [11] = test system: human lung cancer cell line A549; assay: Cell toxicity assay, MTT; assay type: cell-based; conditions: A549, MTT, 24 h, n = 3
# [12] = test system: human hepatocellular carcinoma cell line HepG2; assay: Cell toxicity assay, MTT; assay type: cell-based; conditions: HepG2, MTT, 24 h, n = 3
smiles,measurement,setting,value
CCCCCCCCCCC(=O)O.O=C1CCC[C@@H]2[C@H]3CCCN4CCC[C@@H](CN12)[C@@H]34 [[Mat][C11]],T onset (onset decomposition temperature),[1],199.4 °C
same,Log K o/w,"[2]; pH = 1.2 (SGF), 25 °C",−0.32
same,Log K o/w,"[2]; pH = 1.2 (SGF), 37 °C",0.26
same,Log K o/w,"[2]; pH = 6.8 (SIF), 25 °C",0.04
same,Log K o/w,"[2]; pH = 6.8 (SIF), 37 °C",0.35
same,Log K o/w,"[2]; pH = 7.0 (ultrapure water), 25 °C",0.77
same,Log K o/w,"[2]; pH = 7.0 (ultrapure water), 37 °C",0.91
same,Log K o/w,"[2]; pH = 7.4 (SBF), 25 °C",1.20
same,Log K o/w,"[2]; pH = 7.4 (SBF), 37 °C",1.27
same,Association constant KA,[3]; 298.15 K,19.06 ± 1.31 dm^3 mol^−1
same,Limiting molar conductivity Λ0,[3]; 298.15 K,44.67 ± 0.06 S cm^2 mol^−1
same,Association constant KA,[3]; 303.15 K,7.36 ± 1.09 dm^3 mol^−1
same,Limiting molar conductivity Λ0,[3]; 303.15 K,49.46 ± 0.06 S cm^2 mol^−1
same,Association constant KA,[3]; 308.15 K,2.04 ± 1.14 dm^3 mol^−1
same,Limiting molar conductivity Λ0,[3]; 308.15 K,55.26 ± 0.07 S cm^2 mol^−1
same,cmc,[4]; 293.15 K,0.00385 mol/kg
same,cmc,[4]; 298.15 K,0.00395 mol/kg
same,cmc,[4]; 303.15 K,0.00402 mol/kg
same,cmc,[4]; 308.15 K,0.00407 mol/kg
same,cmc,[4]; 313.15 K,0.00411 mol/kg
same,ionization degree α,[4]; 293.15 K,0.8532
same,ionization degree α,[4]; 298.15 K,0.8429
same,ionization degree α,[4]; 303.15 K,0.8267
same,ionization degree α,[4]; 308.15 K,0.8151
same,ionization degree α,[4]; 313.15 K,0.7968
same,ΔG^0m,[4]; 293.15 K,-6.398 kcal/mol
same,ΔH^0m,[4]; 293.15 K,-1.04 kcal/mol
same,ΔS^0m,[4]; 293.15 K,76.44 J mol^−1 K^−1
same,−TΔS^0m,[4]; 293.15 K,-5.356 kcal/mol
same,ΔG^0m,[4]; 298.15 K,-6.546 kcal/mol
same,ΔH^0m,[4]; 298.15 K,-0.872 kcal/mol
same,ΔS^0m,[4]; 298.15 K,79.65 J mol^−1 K^−1
same,−TΔS^0m,[4]; 298.15 K,-5.676 kcal/mol
same,ΔG^0m,[4]; 303.15 K,-6.738 kcal/mol
same,ΔH^0m,[4]; 303.15 K,-0.688 kcal/mol
same,ΔS^0m,[4]; 303.15 K,83.51 J mol^−1 K^−1
same,−TΔS^0m,[4]; 303.15 K,-6.052 kcal/mol
same,ΔG^0m,[4]; 308.15 K,-6.907 kcal/mol
same,ΔH^0m,[4]; 308.15 K,-0.483 kcal/mol
same,ΔS^0m,[4]; 308.15 K,87.26 J mol^−1 K^−1
same,−TΔS^0m,[4]; 308.15 K,-6.427 kcal/mol
same,ΔG^0m,[4]; 313.15 K,-7.122 kcal/mol
same,ΔH^0m,[4]; 313.15 K,-0.258 kcal/mol
same,ΔS^0m,[4]; 313.15 K,91.70 J mol^−1 K^−1
same,−TΔS^0m,[4]; 313.15 K,-6.864 kcal/mol
same,cmc,"[5]; Fluorescence (pyrene I1/I3), water",0.00384 mol/kg
same,N agg (aggregation number),"[5]; ST = 2.5 cmc, fluorescence quenching with CPC",77
same,"Apparent molar volume at infinite dilution V^0 2,φ",[6]; 293.15 K,386.51 ± 0.35 cm^3 mol^−1
same,"Apparent molar volume at infinite dilution V^0 2,φ",[6]; 298.15 K,389.66 ± 0.38 cm^3 mol^−1
same,"Apparent molar volume at infinite dilution V^0 2,φ",[6]; 303.15 K,392.77 ± 0.34 cm^3 mol^−1
same,"Apparent molar volume at infinite dilution V^0 2,φ",[6]; 308.15 K,396.26 ± 0.38 cm^3 mol^−1
same,MIC,[7],28800 µM
same,MIC,[8],900 µM
same,MIC,[9],460 µM
same,MIC,[10],460 µM
same,IC50,[11],710 µM
same,IC50,[12],450 µM
